{
  "source": "ChEMBL document CHEMBL1131239",
  "about": "“Orally active benzamide antipsychotic agents with affinity for dopamine D2, serotonin 5-HT1A, and adrenergic alpha1 receptors” (J Med Chem, 1998)",
  "key": {"[1]": {"system": "Rattus norvegicus", "test": "Percent catalepsy in male Spargue-Dawley rat at pretreatment time 60 mins and when administered ip at dose 50 mg/kg", "type": "functional", "conditions": "route intraperitoneal", "in_short": "(§1)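 Catalepsy in rats, groups of five per drug treatment, scored blind to drug and dose. Each session included a saline or vehicle negative control and a haloperidol 2 mg/kg positive control. Deaths during the experiment were recorded in the catalepsy column as number dead out of five.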"}, "[2]": {"system": "Rattus norvegicus", "test": "compound was tested for antipsychotic activity by conditioned avoidance response(CAR) assay in rats with a pretreatment period of 30 min upon intra peritoneal administration at a concentration of 2.5 mg/kg.", "type": "functional", "in_short": "(§2)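 Trained rats (N = 4) were run in 1-h sessions on two consecutive days, with the experimenter blind to drug and dose. Fed rats had food and water until placed in the test chambers. Fasted rats had no food overnight before the experiment.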"}, "[3]": {"system": "Rattus norvegicus", "test": "compound was tested for antipsychotic activity by conditioned avoidance response(CAR) assay in rats with a pretreatment period of 30 min upon intra peritoneal administration at a concentration of 1 mg/kg.", "type": "functional", "in_short": "as §2"}, "[4]": {"system": "Rattus norvegicus", "test": "compound was tested for antipsychotic activity by conditioned avoidance response(CAR) assay in rats with a pretreatment period of 30 min upon intra peritoneal administration at a concentration of 5 mg/kg.", "type": "functional", "in_short": "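Rat conditioned avoidance test modified from Martin et al. Trained rats (N = 4) were run in 1-h sessions on two consecutive days. Fed animals had food and water until placed in the test chambers. Dosing was ip with 30 min pretreatment, and activity was expressed as percent inhibition at the stated dose.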"}, "[5]": {"system": "Rattus norvegicus", "test": "compound was tested for antipsychotic activity by conditioned avoidance response(CAR) assay in rats with a pretreatment period of 240 min upon intra peritoneal administration at a concentration of 2.5 mg/kg.", "type": "functional", "in_short": "as §2"}, "[6]": {"system": "Rattus norvegicus", "test": "Percent catalepsy in male Spargue-Dawley rat at pretreatment time 240 mins and when administered ip at dose 50 mg/kg", "type": "functional", "conditions": "route intraperitoneal", "in_short": "as §1"}, "[7]": {"target": "T1, Adrenergic receptor alpha-1 (Rattus norvegicus, UniProt P15823+P23944+P43140)", "T1 sequence (P15823 whole entry)": "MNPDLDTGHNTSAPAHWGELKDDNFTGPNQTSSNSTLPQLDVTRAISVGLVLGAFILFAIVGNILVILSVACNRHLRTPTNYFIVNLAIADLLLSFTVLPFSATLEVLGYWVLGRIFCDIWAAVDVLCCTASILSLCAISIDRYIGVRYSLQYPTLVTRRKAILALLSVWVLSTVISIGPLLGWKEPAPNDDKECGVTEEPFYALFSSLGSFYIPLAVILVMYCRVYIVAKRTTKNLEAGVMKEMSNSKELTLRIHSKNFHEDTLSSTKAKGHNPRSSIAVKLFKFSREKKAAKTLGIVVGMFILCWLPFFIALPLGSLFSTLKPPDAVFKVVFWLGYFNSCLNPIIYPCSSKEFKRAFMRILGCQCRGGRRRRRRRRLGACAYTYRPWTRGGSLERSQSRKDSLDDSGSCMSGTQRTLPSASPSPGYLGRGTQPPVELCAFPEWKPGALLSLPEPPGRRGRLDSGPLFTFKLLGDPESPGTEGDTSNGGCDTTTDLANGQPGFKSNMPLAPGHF", "T1 sequence (P23944 whole entry)": "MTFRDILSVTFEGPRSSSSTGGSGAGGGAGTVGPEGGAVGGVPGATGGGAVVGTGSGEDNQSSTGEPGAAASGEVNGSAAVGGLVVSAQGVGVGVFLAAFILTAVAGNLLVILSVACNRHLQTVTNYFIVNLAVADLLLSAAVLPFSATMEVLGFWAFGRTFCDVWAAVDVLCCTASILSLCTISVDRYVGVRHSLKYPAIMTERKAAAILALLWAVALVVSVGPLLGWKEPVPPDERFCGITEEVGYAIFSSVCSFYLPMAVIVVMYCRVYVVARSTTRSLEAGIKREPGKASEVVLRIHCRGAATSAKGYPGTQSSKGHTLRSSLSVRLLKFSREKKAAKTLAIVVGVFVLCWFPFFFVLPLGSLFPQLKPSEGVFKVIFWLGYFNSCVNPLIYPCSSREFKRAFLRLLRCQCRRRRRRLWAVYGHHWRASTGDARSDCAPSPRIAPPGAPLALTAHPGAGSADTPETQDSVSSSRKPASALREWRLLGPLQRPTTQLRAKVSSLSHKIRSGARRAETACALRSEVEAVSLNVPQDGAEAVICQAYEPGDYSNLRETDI", "T1 sequence (P43140 whole entry)": "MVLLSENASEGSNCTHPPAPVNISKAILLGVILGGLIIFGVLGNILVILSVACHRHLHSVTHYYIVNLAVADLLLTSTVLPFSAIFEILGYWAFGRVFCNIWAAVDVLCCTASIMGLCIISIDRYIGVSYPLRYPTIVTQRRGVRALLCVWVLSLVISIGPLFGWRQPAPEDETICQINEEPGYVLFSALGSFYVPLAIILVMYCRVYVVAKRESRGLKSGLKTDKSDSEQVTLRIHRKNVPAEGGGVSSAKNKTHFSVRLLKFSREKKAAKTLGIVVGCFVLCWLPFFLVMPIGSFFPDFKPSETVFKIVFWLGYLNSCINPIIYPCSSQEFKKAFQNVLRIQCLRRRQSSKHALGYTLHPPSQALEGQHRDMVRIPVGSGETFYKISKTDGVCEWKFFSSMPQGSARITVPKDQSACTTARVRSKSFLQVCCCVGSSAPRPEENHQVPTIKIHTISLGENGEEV", "test": "Binding affinity against Alpha-1 adrenergic receptor from rat cerebral cortex", "type": "tissue-based"}, "[8]": {"system": "Rattus norvegicus", "test": "compound was tested for antipsychotic activity by conditioned avoidance response(CAR) assay in rats with a pretreatment period of 60 min upon peroral administration at a concentration of 20 mg/kg.", "type": "functional", "conditions": "route oral"}, "[9]": {"system": "Rattus norvegicus", "test": "compound was tested for antipsychotic activity by conditioned avoidance response(CAR) assay in rats with a pretreatment period of 30 min upon intra peritoneal administration at a concentration of 15 mg/kg.", "type": "functional"}, "[10]": {"system": "Rattus norvegicus", "test": "compound was tested for antipsychotic activity by conditioned avoidance response(CAR) assay in rats with a pretreatment period of 240 min upon peroral administration at a concentration of 20 mg/kg.", "type": "functional", "conditions": "route oral", "in_short": "as §2"}, "[11]": {"target": "T2, 5-hydroxytryptamine receptor 1A (Rattus norvegicus, UniProt P19327)", "T2 sequence (P19327 whole entry)": "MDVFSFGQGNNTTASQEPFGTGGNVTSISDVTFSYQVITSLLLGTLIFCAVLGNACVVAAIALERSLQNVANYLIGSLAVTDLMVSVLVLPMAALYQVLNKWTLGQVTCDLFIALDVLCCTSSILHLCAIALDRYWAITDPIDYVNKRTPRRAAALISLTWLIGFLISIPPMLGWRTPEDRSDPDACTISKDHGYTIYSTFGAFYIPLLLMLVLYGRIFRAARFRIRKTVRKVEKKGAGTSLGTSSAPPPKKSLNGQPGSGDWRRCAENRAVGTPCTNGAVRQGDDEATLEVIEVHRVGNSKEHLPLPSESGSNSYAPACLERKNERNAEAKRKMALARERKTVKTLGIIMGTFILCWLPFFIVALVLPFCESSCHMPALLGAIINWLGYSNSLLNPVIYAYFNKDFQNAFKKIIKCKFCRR", "test": "Compound was evaluated for its binding affinity against 5-hydroxytryptamine 1A receptor from rat cerebral cortex", "type": "tissue-based"}},
  "data": [
    {"smiles": "CCN(CC)C(=O)c1cccc(CN2CCN(c3ccccc3OC(C)C)CC2)c1", "values": [
      {"measurement": "Catalepsy", "setting": "[1]", "value": 76.9, "unit": "%"},
      {"measurement": "inhibition in vivo at 2.5 mg/kg", "setting": "[2]", "value": -60, "unit": "%"},
      {"measurement": "inhibition in vivo at 1 mg/kg", "setting": "[3]", "value": -65.1, "unit": "%"},
      {"measurement": "inhibition in vivo at 5 mg/kg", "setting": "[4]", "value": -96.2, "unit": "%"},
      {"measurement": "inhibition in vivo at 2.5 mg/kg", "setting": "[5]", "value": -44.4, "unit": "%"},
      {"measurement": "Catalepsy", "setting": "[6]", "value": 36.8, "unit": "%"},
      {"measurement": "Ki", "setting": "[7]", "value": 4.4, "unit": "nM"},
      {"measurement": "inhibition in vivo at 20 mg/kg", "setting": "[8]", "value": -93.4, "unit": "%"},
      {"measurement": "inhibition in vivo at 15 mg/kg", "setting": "[9]", "value": -94.5, "unit": "%"},
      {"measurement": "inhibition in vivo at 20 mg/kg", "setting": "[10]", "value": -44.6, "unit": "%"},
      {"measurement": "Ki", "setting": "[11]", "value": 2.1, "unit": "nM"}
    ]}
  ]
}
